Results on 62 compounds are retold here after PubChem BioAssay AID1046 (PCMD, 2008).

One may read the inhibition as the change of the read-out against control, counted positive when it falls.

In all, about 220,000 compounds went through this assay and about 560 (0.25%) were called active.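 How the source made its calls: active means inhibition at or above 40%; inactive means inhibition below 40%.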 The full list was thinned out, with actives kept by preference.

The target of this assay is Prothrombin (Homo sapiens) (UniProt P00734). As to the kind of experiment: human alpha-thrombin inhibitors, primary screen, counter-screen for coagulation protease inhibitor project, biochemical, 1536-well, fluorogenic AMC substrate (AID 1046).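 Further: 0% = enzyme with no compound and 100% = wells without enzyme.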 The conditions noted are these: Boc-VPR-AMC fluorogenic substrate cleavage, at 5 µM, active compounds read high. The method, boiled down: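 Test system: human alpha-thrombin; medium: pH 7.5 Tris-saline with Tween 20; times: reaction at room temperature; signal: AMC fluorescence at 355 nm excitation and 460 nm emission; also added: Boc-VPR-AMC substrate, 15 µM final; dosing: one concentration per compound, 5 µM, with 0.2% DMSO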
In general terms: A counterscreen serves to expose hits that act by an unwanted route or on another target.
With `Cc1ccc(S(=O)(=O)N(C)C)cc1NC(=O)/C=C/c1cccs1`, the inhibition is -6.43% (inactive). For the compound `O=C(CC1C(=O)NCCN1Cc1ccc(-c2ccccc2)cc1)NCC1CCOCC1` (configuration not stated), the inhibition was -6.7% (inactive). Under `O=C(Cn1cc(C(=O)c2cccs2)c2ccccc21)NCc1cccs1` stands -2.66% (inactive). Under `CCOC(=O)CSc1nc(C)cc2c1C(=O)OC2` stands -3.04% (inactive); under `CC1CN(CCOc2ccccc2[N+](=O)[O-])CC(C)O1` (configuration not stated), 1.06% (inactive); under `Cc1ccc(SC(C)C(=O)NCc2ccc(F)cc2)cc1` (configuration not stated), -10% (inactive). Under `CC(=O)N/C(=C\c1ccc(F)cc1)C(=O)NC(Cc1ccccc1)C(=O)O` (configuration not stated) stands -5.05% (inactive); under `CCOC(=O)C1(C)NC(c2ccco2)C2C(=O)N(c3ccccc3)C(=O)C21` (configuration not stated), -2.99% (inactive). Consider `COc1ccc(-c2nn(C)c(=O)c3ccccc23)cc1NC(=O)COc1ccccc1`, for which the inhibition is 3.07% (inactive). The result for `Cc1c([N+](=O)[O-])c(N)nn1C` reads 5.35% (inactive); that for `COC(=O)c1nc(NC(=O)c2ccc(F)cc2)n[nH]1`, 94.8% (active). The result for `O=C(Nn1cnnc1)c1ccc([N+](=O)[O-])cc1` reads -7.16% (inactive). Under `Cc1ccc(OCCOCCOc2ccc(Br)cc2/C=N\NC(=O)c2ccncc2)cc1` stands -13.6% (inactive); under `O=C(Cc1ccccc1)n1nc(-c2ccccc2)nc1NCc1ccco1`, 75.1% (active); under `CCn1c(-c2cccnc2Cl)nc2cc(C)c(C)cc21`, 0.78% (inactive).

For the compound `COCCNC(=O)Cn1cc(C(=O)c2cccs2)c2ccccc21`, the inhibition was 0.65% (inactive). As for `Cn1c(=O)c(=O)n(C)c2cc(S(=O)(=O)NCCN3CCN(c4ccccc4F)CC3)ccc21`, the inhibition was -4.5% (inactive). Under `CCc1ccccc1NC(=O)CN(C)S(=O)(=O)c1ccc2c(c1)c(=O)n(C)c(=O)n2C` stands -7.84% (inactive); under `CCN(CC)CCC(c1ccc2c(c1)OCO2)c1c(OC)cc(OC)c2c(-c3ccccc3)cc(=O)oc12` (configuration not stated), -12.8% (inactive); under `CCOc1nc(NCCN2CCOCC2)nc(Nc2ccc(C)cc2)n1`, 63.7% (active). The result for `CSc1c(SCc2ccccc2)cnn(Cc2ccccc2)c1=O` reads 0.48% (inactive).

Consider `CC1(C)Cc2cccc(OCC(=O)N3CCN(c4ccc([N+](=O)[O-])cc4)CC3)c2O1`, for which the inhibition was -1.43% (inactive). The result for `O=C(Nn1cnc2ccccc2c1=O)c1ccc([N+](=O)[O-])cc1Cl` reads 6.94% (inactive); that for `COc1ccc(OC)c(-n2c(-c3ccn[nH]3)n[nH]c2=S)c1`, -4.83% (inactive); that for `OC1CSc2nc3ccccc3n2C1` (configuration not stated), 0.85% (inactive). The result for `COc1ccc(S(=O)(=O)N2CCC(C(=O)OCC(=O)c3ccccc3)CC2)cc1[N+](=O)[O-]` reads 0.56% (inactive); that for `Cc1nc(SCC(=O)N2CCc3ccccc3C2)c2c(C)c(C)sc2n1`, 103% (active). The result for `Clc1ccc(CSc2nnc3c(n2)[nH]c2ccccc23)cc1` reads -0.71% (inactive); that for `O=C(Nc1nsc(-c2ccccc2)n1)c1ccncc1`, 3.88% (inactive); that for `CCN1CCN(c2nc(Nc3cc(OC)ccc3OC)nc(Nc3cc(OC)ccc3OC)n2)CC1`, -2.15% (inactive).

In the case of `Cc1ccc(NC(=O)c2ccn(C(=O)Nc3ccccc3)n2)c(C)c1`, the inhibition is 1.51% (inactive). Under `CS(=O)(=O)n1nc(-c2ccccc2)nc1NCc1ccco1` stands -2.92% (inactive); under `O=C(NNC(=S)Nc1ccc(F)cc1)[C@H]1C[C@@H]1c1ccccc1`, -10.3% (inactive). Under `CC/C=C/C(=O)N1CC2(CC(c3cccc(NC(=O)CC)c3)=NO2)C[C@H]1C(N)=O` (some centres not stated) stands -2.66% (inactive). As for `O=C(Nc1n[nH]c(C(F)(F)F)n1)c1cccs1`, the inhibition is 5% (inactive). The result for `CN(Cc1ccccn1)Cc1nc(-c2ccc(Cl)cc2)no1` reads 57.7% (active); that for `CCN1CCN(C(=O)/C=C\C(=O)O)CC1`, -0.06% (inactive); that for `N/C(=N\OS(=O)(=O)c1cccc([N+](=O)[O-])c1)c1ccncc1`, -6.25% (inactive). As to `CC(C)Cc1ccc(C(C)C(=N)N)cc1` (configuration not stated), the inhibition is -0.2% (inactive). In the case of `COc1ccc(C(=O)Nc2ccc(F)cc2F)cc1`, the inhibition is -13.8% (inactive). Under `COc1ccc(-n2c(O)c(C=NCC(c3ccco3)N3CCCC3)c3ccccc3c2=O)cc1OC` (configuration not stated) stands 1.85% (inactive); under `O=C(Cc1ccccc1)N1N=C(c2ccncc2)CC1(O)C(F)(F)F` (configuration not stated), 2.25% (inactive).

As to `Cc1cccc(NC(=S)Nc2ccc(Cl)c(Cl)c2)c1`, the inhibition was 0.05% (inactive). `CCc1nnc(NC(=O)CCN(c2ccc(C)cc2)S(=O)(=O)c2ccccc2)s1`: the inhibition is 47.5% (active). The result for `COC(=O)c1ccc(-c2noc(CN(Cc3ccccn3)CC3CCCO3)n2)cc1` (configuration not stated) reads 21.1% (inactive). Under `O=C(NCC1CCCO1)c1cc(-c2ccccc2)nc2ccccc12` (configuration not stated) stands 3.52% (inactive); under `CCN(CC)C(=O)N(CC)Cc1ccccc1`, -4.01% (inactive); under `COc1ccc(CC(=O)n2nc(-c3cccnc3)nc2N)cc1`, 89.7% (active).

As for `C=CCC(Nc1ccccc1)c1cccc(OC)c1OC` (configuration not stated), the inhibition was -13% (inactive). Under `CCSc1nc(C)nc2c1oc1ccccc12` stands 4.11% (inactive).

As to `C=CCN(C(=O)Nc1ccc2c(c1)nc(C)n2C)c1ccccc1`, the inhibition is 43.6% (active). Under `Nc1ccccc1Sc1cc(Cl)nnc1Cl` stands 14.4% (inactive); under `CC(=O)c1sc2nc(SCC(=O)N3CCCCC3)[nH]c(=O)c2c1C`, -2.78% (inactive). The result for `O=C(Cn1c2[n+](c3ccc(C(F)(F)F)cc31)CCCCC2)Nc1c(F)cccc1F` reads -11.3% (inactive); that for `Nc1nc(NCCCN2CCOCC2)nc(Nc2ccccc2)c1[N+](=O)[O-]`, -6.41% (inactive). Under `CSCC[C@H](NC(=O)NC1CCCC1)C(=O)O` stands -3.12% (inactive); under `S=C(Nc1ccc(Br)cc1Cl)N1CCC2(CC1)OCCO2`, -1.42% (inactive).

For the compound `CCN(CC)C(=O)CC1(c2ccccc2OC)CCOC(C(C)C)C1` (configuration not stated), the inhibition is -1.89% (inactive).

With `O=C(O)C(F)(F)C(NCc1ccccc1)c1ccccc1` (configuration not stated), the inhibition is 5.86% (inactive). The result for `Cc1nc(SCc2ccc(F)cc2)c([N+](=O)[O-])[nH]1` reads -2.86% (inactive); that for `O=C(Cn1cnc([N+](=O)[O-])n1)NCCc1ccccc1`, -6.67% (inactive); that for `COc1ccccc1N1CCN(c2ccc([N+](=O)[O-])nc2)CC1`, 1.48% (inactive).
